Laboratory results from ChEMBL document CHEMBL1124462, “Synthesis, DNA binding, and biological evaluation of synthetic precursors and novel analogues of netropsin” (J Med Chem, 1989).
Converted amounts (≈) assume the structure as drawn.

Key:
Sindbis virus = assay: Minimum inhibitory concentration required to reduce Sindbis virus induced cytopathogenicity by 50% in african green monkey (VeroB) cells; assay type: functional
Procedure, shortened: (§1)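 Cell cultures (PRK, HeLa or Vero B) are infected at 100 × CCID50. Cytopathogenicity is recorded once it reaches completion in the untreated virus-infected controls. The minimum inhibitory concentration is given in μg/mL.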

[1] = test system: Mammalian orthoreovirus 1; assay: Minimum inhibitory concentration required to reduce reovirus-1 induced cytopathogenicity by 50% in african green monkey (VeroB)cells; assay type: functional; procedure, shortened: as §1
FM3A = assay: In vitro inhibition of FM3A (murine mammary carcinoma) cell proliferation.; assay type: functional; conditions: Mus musculus, read-out: CD50 (the source's name)
L1210 = assay: Dose required to inhibit Murine leukemia (L1210) cell proliferation by 50%; assay type: functional; conditions: Mus musculus, read-out: CD50 (the source's name)
Raji = assay: Dose required to inhibit Human B-Lymphoblast (Raji) cell proliferation by 50%; assay type: functional; conditions: read-out: CD50 (the source's name)
Human alphaherpesvirus 2 = assay: Minimum inhibitory concentration required to reduce herpes simplex virus-2(G) induced cytopathogenicity by 50% in primary rabbit kidney cells (PRK); assay type: functional; procedure, shortened: as §1
[2] = test system: Vesicular stomatitis virus; assay: Minimum inhibitory concentration required to reduce vesicular stomatitis virus induced cytopathogenicity by 50% in primary rabbit kidney cells (PRK); assay type: functional
Vero [3] = assay: Minimum inhibitory concentration required to reduce parainfluenza virus-3 induced cytopathogenicity by 50% in african green monkey (VeroB) cells; assay type: functional, Human respirovirus 3; conditions: Chlorocebus sabaeus; procedure, shortened: as §1
HeLa [4] = assay: Minimum inhibitory concentration required to reduce Coxsackie virus B4 induced cytopathogenicity by 50% in HeLa cells; assay type: functional; conditions: Homo sapiens; procedure, shortened: as §1
Oryctolagus cuniculus = species on record: Oryctolagus cuniculus; assay: Minimum cytotoxic concentration required to cause a microscopically detectable alteration of normal cell morphology and show antiviral activity in primary rabbit kidney (PRK) cells; assay type: functional
Human alphaherpesvirus 1 = assay: Minimum inhibitory concentration required to reduce herpes simplex virus-1 (KOS) induced cytopathogenicity by 50% in primary rabbit kidney cells(PRK); assay type: functional; procedure, shortened: as §1
HeLa [5] = assay: Minimum cytotoxic concentration required to cause a microscopically detectable alteration of normal cell morphology and show antiviral activity in HeLa cells; assay type: functional; conditions: Homo sapiens
Procedure, shortened: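 HeLa cell cultures exposed to compound for the same duration as the antiviral assay, then examined microscopically. The minimum cytotoxic concentration is the lowest level causing detectable alteration of normal cell morphology. Values are in μg/mL.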

Vero [6] = assay: Minimum inhibitory concentration required to reduce Coxsackie virus B4 induced cytopathogenicity by 50% in african green monkey (VeroB) cells; assay type: functional, Coxsackievirus B4; conditions: Chlorocebus sabaeus; procedure, shortened: as §1
[7] = Dose required to inhibit Human T-Lymphoblast (Molt/4F) cell proliferation by 50%; assay type: functional; conditions: read-out: CD50 (the source's name)
Vero [8] = assay: Minimum cytotoxic concentration required to cause a microscopically detectable alteration of normal cell morphology and show antiviral activity in african green monkey (Vero B) cells; assay type: functional; conditions: Chlorocebus sabaeus
Semliki Forest virus = assay: Minimum inhibitory concentration required to reduce semliki forest virus induced cytopathogenicity by 50% in african green monkey (VeroB) cells; assay type: functional; procedure, shortened: as §1
Nucleic Acid [9] = assay: Association constant against the polynucleotide poly (dA-dT).; assay type: nucleic-acid assay
Procedure, shortened: (§2)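 Competition with ethidium bromide binding at 25 °C in 0.01 M cacodylate buffer, pH 7.0, with 1.26 μM ethidium bromide and 1 μM polynucleotide. Bound ethidium is estimated from its fluorescence increase (V = 34 for poly(dA-dT), 25 for poly(dG-dC)). IC50 for 50% ethidium displacement comes from a fitted competition sigmoid. Kapp is calculated from IC50 assuming a binding size of four base pairs.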

Nucleic Acid [10] = assay: Association constant against polynucleotide poly (dG-dC); assay type: nucleic-acid assay; procedure, shortened: as §2
Nucleic Acid [11] = assay: Ratio of association constant of poly (dA-dT) and poly (dG-dC); assay type: nucleic-acid assay
Procedure, shortened: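 Kapp for poly(dA-dT) and for poly(dG-dC) is each determined by ethidium bromide competition in 0.01 M cacodylate, pH 7.0, 25 °C, with 1.26 μM ethidium and 1 μM polynucleotide. IC50 comes from a fitted competition sigmoid and is converted to Kapp assuming a four-base-pair binding size. The ratio is taken between the two polynucleotides.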

SMILES	MIC (Sindbis virus) [mg/L]	MIC [1] [mg/L]	CC50 (FM3A) [mg/L]	CC50 (L1210) [mg/L]	CC50 (Raji) [mg/L]	MIC (Human alphaherpesvirus 2) [mg/L]	MIC [2] [mg/L]	MIC (Vero [3]) [mg/L]	MIC (HeLa [4]) [mg/L]	MCC (Oryctolagus cuniculus) [µg/mL]	MIC (Human alphaherpesvirus 1) [mg/L]	MCC (HeLa [5]) [µg/mL]	MIC (Vero [6]) [mg/L]	CC50 [7] [mg/L]	MCC (Vero [8]) [µg/mL]	MIC (Semliki Forest virus) [mg/L]	K app (Nucleic Acid [9]) [M⁻¹]	K app (Nucleic Acid [10]) [M⁻¹]	Ratio (Nucleic Acid [11])
COC(=O)c1ccc([N+](=O)[O-])n1C	> 400	> 200	84.7 (≈ 460 µM)	28 (≈ 152 µM)	62.4 (≈ 339 µM)	> 400	> 400	> 100	> 400	>400	> 400	400	> 200	66 (≈ 358 µM)	400	> 400			
Cn1cc([N+](=O)[O-])cc1C(=O)NCCC(=N)N	> 200	> 200		> 50	> 50	> 200	> 400	> 200	> 400	>400	> 200	> 400	> 200	> 50	> 400	> 200	< 100	< 100	
COC(=O)c1cc(NC(=O)c2cc([N+](=O)[O-])cn2C)cn1C	> 10	> 10	> 100	> 100	> 100	> 10	> 40	> 10	> 40	>40	> 10	> 40	> 10	> 100	> 40	> 10			
Cn1cc([N+](=O)[O-])cc1C(=O)O	> 400	> 400	> 100	> 100	> 100	> 400	> 400	> 400	> 400	>400	> 400	> 400	> 200	> 100	> 400	> 400			
Cn1cc(NC(=O)c2cc(NC(=O)c3cc(NC=O)cn3C)cn2C)cc1C(=O)NCCC(=N)N																	8.5e+07	25000	3400
CC(NC(=O)c1cc(NC(=O)c2cc(NC(=O)CNC(=N)N)cn2C)cn1C)C(=O)OC(C)(C)C (configuration not stated)	> 400	> 400	> 100	> 100	> 100	> 400	> 400	> 400	> 400	>400	> 400	> 400	> 400	> 100	> 400	> 400	8700	10000	0.87
CC(NC(=O)c1cc(NC(=O)c2cc(NC(=O)CNC(=N)N)cn2C)cn1C)C(=O)O (configuration not stated)	> 200	> 200	> 100	> 100	> 100	> 200	> 200	> 200	> 200	>200	> 200	> 200	> 200	> 100	> 200	> 200	< 100	< 100	
Cn1c(C(=O)NCCC(=N)N)ccc1[N+](=O)[O-]	> 200	> 100		> 50	> 50	> 100	> 400	100 (≈ 418 µM)	> 400	>400	> 200	> 400	> 100	> 50	> 400	> 200	< 100	< 100	
C[C@H](NC(=O)[C@H](C)NC(=O)[C@H](C)NC(=O)c1cc(NC(=O)c2cc(NC(=O)CNC(=N)N)cn2C)cn1C)C(=O)O	> 400	> 200	> 100	> 100	> 100	> 400	> 400	> 400	> 400	>400	> 400	> 400	> 400	> 100	> 400	> 400	< 100	5000	< 0.02
Cn1cc(NC(=O)c2cc([N+](=O)[O-])cn2C)cc1C(=O)O	> 400	> 400	> 100	> 100	> 100	> 400	> 400	> 200	> 400	>400	> 400	> 400	150 (≈ 513 µM)	> 100	> 400	> 400			
Cn1cc(NC(=O)CNC(=N)N)cc1C(=O)NCCCNCCCCN	> 400	> 200	> 200	> 200	> 200	> 400	> 400	> 200	> 400	>400	> 400	> 400	> 400	> 200	> 400	> 400			5.26
Cn1cc(NC(=O)c2cc([N+](=O)[O-])cn2C)cc1C(=O)NCCCNCCCCN	> 400	> 200		> 100	> 100	> 200	> 100	> 200	> 400	>200	> 200	> 400	> 200	> 100	> 400	> 400	440000	82000	5.37
